System: Fibroblast
Test: Multiplex assay against human fibroblast
Assay type: toxicity, cell-based
Outline: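 Hoechst33342, BioTracker Green Microtubule Cytoskeleton Dye, MitoTracker Red and Annexin V Alexa Fluor 680 were added to live cells at seeding, and imaging on a CQ1 microscope at 37°C and 5% CO2 followed compound addition. Gating by CellPathfinder machine learning separated cells into Hoechst high-intensity objects or normal cells, then normal cells into healthy, pyknosed or fragmented nuclei, then pyknosed cells into mitotic or apoptotic. Per cents of healthy-nucleus cells are reported for the tubulin, mitochondrial-mass and membrane-permeability phenotypes.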

[1] = 12 h, 1 µM, compound concentration 1 uM, replicate 1
[2] = 12 h, 1 µM, compound concentration 1 uM, replicate 2
[3] = 12 h, 10 µM, compound concentration 10 uM, replicate 1
[4] = 12 h, 10 µM, compound concentration 10 uM, replicate 2
[5] = 24 h, 1 µM, compound concentration 1 uM, replicate 1
[6] = 24 h, 1 µM, compound concentration 1 uM, replicate 2
[7] = 24 h, 10 µM, compound concentration 10 uM, replicate 1
[8] = 24 h, 10 µM, compound concentration 10 uM, replicate 2
[9] = 48 h, 1 µM, compound concentration 1 uM, replicate 1
[10] = 48 h, 1 µM, compound concentration 1 uM, replicate 2
[11] = 48 h, 10 µM, compound concentration 10 uM, replicate 1
[12] = 48 h, 10 µM, compound concentration 10 uM, replicate 2

For Cc1c(Cc2ccc3ccccc3n2)c2cc(F)ccc2n1CC(=O)O [TIMAPIPRANT], the “Population Apoptotic (%)” value [1] was 41%, the “Population Fragmented Nuclei (%)” value [1] was 12% and the “Population Healthy Nuclei (%)” value [1] was 67%. For the same molecule, the “Population Hoechst High Intensity Objects (%)” value [1] was 5%, the “Population Membrane Permeable-Phenotype (%)” value [1] was 1% and the “Population Mitochondria Different-Phenotype (%)” value [1] was 7%. The “Population Mitotic Cells (%)” value [1] was 58%, the “Population Normal (%)” value [1] was 94% and the “Population Pyknosed Nuclei (%)” value [1] was 19%. The “Population Tubulin-Different-Phenotype (%)” value [1] was 26%, the “Total Cell Count” value [1] was 171 and the “Population Apoptotic (%)” value [2] was 33%. For the same molecule, the “Population Fragmented Nuclei (%)” value [2] was 28%, the “Population Healthy Nuclei (%)” value [2] was 49% and the “Population Membrane Permeable-Phenotype (%)” value [2] was 9%. The “Population Mitochondria Different-Phenotype (%)” value [2] was 4%, the “Population Mitotic Cells (%)” value [2] was 66% and the “Population Pyknosed Nuclei (%)” value [2] was 22%. For the same molecule, the “Population Tubulin-Different-Phenotype (%)” value [2] was 43%, the “Total Cell Count” value [2] was 142 and the “Population Apoptotic (%)” value [3] was 66%. For the same molecule, the “Population Fragmented Nuclei (%)” value [3] was 13%, the “Population Healthy Nuclei (%)” value [3] was 77% and the “Population Hoechst High Intensity Objects (%)” value [3] was 2%. For the same molecule, the “Population Membrane Permeable-Phenotype (%)” value [3] was 0%, the “Population Mitochondria Different-Phenotype (%)” value [3] was 7% and the “Population Mitotic Cells (%)” value [3] was 33%. The “Population Normal (%)” value [3] was 97%, the “Population Pyknosed Nuclei (%)” value [3] was 8% and the “Population Tubulin-Different-Phenotype (%)” value [3] was 35%. The “Total Cell Count” value [3] was 147, the “Population Apoptotic (%)” value [4] was 53% and the “Population Fragmented Nuclei (%)” value [4] was 26%. For the same molecule, the “Population Healthy Nuclei (%)” value [4] was 53%, the “Population Hoechst High Intensity Objects (%)” value [4] was 5% and the “Population Membrane Permeable-Phenotype (%)” value [4] was 1%. For the same molecule, the “Population Mitotic Cells (%)” value [4] was 46%, the “Population Normal (%)” value [4] was 95% and the “Population Pyknosed Nuclei (%)” value [4] was 19%. The “Population Tubulin-Different-Phenotype (%)” value [4] was 43%, the “Total Cell Count” value [4] was 160 and the “Population Apoptotic (%)” value [5] was 33%. The “Population Fragmented Nuclei (%)” value [5] was 9%, the “Population Healthy Nuclei (%)” value [5] was 73% and the “Population Hoechst High Intensity Objects (%)” value [5] was 1%. For the same molecule, the “Population Membrane Permeable-Phenotype (%)” value [5] was 3%, the “Population Mitochondria Different-Phenotype (%)” value [5] was 2% and the “Population Mitotic Cells (%)” value [5] was 66%. For the same molecule, the “Population Normal (%)” value [5] was 98%, the “Population Pyknosed Nuclei (%)” value [5] was 17% and the “Population Tubulin-Different-Phenotype (%)” value [5] was 26%. The “Total Cell Count” value [5] was 158, the “Population Apoptotic (%)” value [6] was 47% and the “Population Fragmented Nuclei (%)” value [6] was 30%. For the same molecule, the “Population Healthy Nuclei (%)” value [6] was 52%, the “Population Hoechst High Intensity Objects (%)” value [6] was 5% and the “Population Membrane Permeable-Phenotype (%)” value [6] was 7%. For the same molecule, the “Population Mitochondria Different-Phenotype (%)” value [6] was 4%, the “Population Mitotic Cells (%)” value [6] was 52% and the “Population Normal (%)” value [6] was 94%. The “Population Tubulin-Different-Phenotype (%)” value [6] was 38%, the “Total Cell Count” value [6] was 142 and the “Population Apoptotic (%)” value [7] was 66%. For the same molecule, the “Population Fragmented Nuclei (%)” value [7] was 14%, the “Population Healthy Nuclei (%)” value [7] was 77% and the “Population Hoechst High Intensity Objects (%)” value [7] was 2%. For the same molecule, the “Population Membrane Permeable-Phenotype (%)” value [7] was 0%, the “Population Mitochondria Different-Phenotype (%)” value [7] was 6% and the “Population Mitotic Cells (%)” value [7] was 33%. For the same molecule, the “Population Normal (%)” value [7] was 97%, the “Population Pyknosed Nuclei (%)” value [7] was 8% and the “Population Tubulin-Different-Phenotype (%)” value [7] was 30%. For the same molecule, the “Total Cell Count” value [7] was 150, the “Population Apoptotic (%)” value [8] was 52% and the “Population Fragmented Nuclei (%)” value [8] was 29%. The “Population Healthy Nuclei (%)” value [8] was 58%, the “Population Hoechst High Intensity Objects (%)” value [8] was 7% and the “Population Membrane Permeable-Phenotype (%)” value [8] was 3%. The “Population Mitochondria Different-Phenotype (%)” value [8] was 10%, the “Population Mitotic Cells (%)” value [8] was 47% and the “Population Normal (%)” value [8] was 92%. For the same molecule, the “Population Pyknosed Nuclei (%)” value [8] was 12%, the “Population Tubulin-Different-Phenotype (%)” value [8] was 52% and the “Total Cell Count” value [8] was 164. For the same molecule, the “Population Apoptotic (%)” value [9] was 72%, the “Population Fragmented Nuclei (%)” value [9] was 15% and the “Population Healthy Nuclei (%)” value [9] was 72%. The “Population Hoechst High Intensity Objects (%)” value [9] was 7%, the “Population Membrane Permeable-Phenotype (%)” value [9] was 0% and the “Population Mitochondria Different-Phenotype (%)” value [9] was 2%. For the same molecule, the “Population Mitotic Cells (%)” value [9] was 27%, the “Population Normal (%)” value [9] was 92% and the “Population Pyknosed Nuclei (%)” value [9] was 12%. For the same molecule, the “Population Tubulin-Different-Phenotype (%)” value [9] was 25%, the “Total Cell Count” value [9] was 162 and the “Population Apoptotic (%)” value [10] was 61%. For the same molecule, the “Population Fragmented Nuclei (%)” value [10] was 36%, the “Population Healthy Nuclei (%)” value [10] was 48% and the “Population Hoechst High Intensity Objects (%)” value [10] was 6%. The “Population Membrane Permeable-Phenotype (%)” value [10] was 2%, the “Population Mitochondria Different-Phenotype (%)” value [10] was 1% and the “Population Mitotic Cells (%)” value [10] was 38%. The “Population Normal (%)” value [10] was 94%, the “Population Pyknosed Nuclei (%)” value [10] was 14% and the “Population Tubulin-Different-Phenotype (%)” value [10] was 34%. For the same molecule, the “Total Cell Count” value [10] was 150, the “Population Apoptotic (%)” value [11] was 66% and the “Population Fragmented Nuclei (%)” value [11] was 18%. The “Population Healthy Nuclei (%)” value [11] was 75%, the “Population Hoechst High Intensity Objects (%)” value [11] was 5% and the “Population Membrane Permeable-Phenotype (%)” value [11] was 0%. For the same molecule, the “Population Mitochondria Different-Phenotype (%)” value [11] was 3%, the “Population Mitotic Cells (%)” value [11] was 33% and the “Population Normal (%)” value [11] was 94%. For the same molecule, the “Population Pyknosed Nuclei (%)” value [11] was 6%, the “Population Tubulin-Different-Phenotype (%)” value [11] was 31% and the “Total Cell Count” value [11] was 152. The “Population Apoptotic (%)” value [12] was 60%, the “Population Fragmented Nuclei (%)” value [12] was 30% and the “Population Healthy Nuclei (%)” value [12] was 59%. The “Population Hoechst High Intensity Objects (%)” value [12] was 2%, the “Population Membrane Permeable-Phenotype (%)” value [12] was 1% and the “Population Mitochondria Different-Phenotype (%)” value [12] was 1%. For the same molecule, the “Population Mitotic Cells (%)” value [12] was 40%, the “Population Normal (%)” value [12] was 97% and the “Population Pyknosed Nuclei (%)” value [12] was 9%. For the same molecule, the “Population Tubulin-Different-Phenotype (%)” value [12] was 37% and the “Total Cell Count” value [12] was 157.
